# Measured values taken from PubChem BioAssay AID1242 (PCMD, 2008).
# Out of some 120,000 compounds screened, about 20 (0.02%) were called active.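 How the source made its calls: active means inhibition above 30.3% in the primary screen of four-compound pools, then above 30% when the compound was retested; inconclusive means passed the primary limit but could not be retested; inactive means the rest.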 Only a selection was taken, and actives are over-represented in it overall.
# Experiment: clotrimazole potentiators killing C. albicans biofilm, primary screen, 4-compound mixtures (AID 1242);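 further: compounds exposed to preformed 24 h biofilms for 48 h; 0% = untreated biofilm control and 100% = clotrimazole plus chlorhexidine kill blank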
# Details: C. albicans biofilm persisters + clotrimazole, fluorescence viability, primary screen in compound mixtures, stronger effect = higher value; at 7.6 µM unless noted
# Method in brief: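 Test system: C. albicans CAF4-2 wild-type biofilms; buffer or medium: RPMI/MOPS medium, pH 7.0; schedule: 24 h biofilm formation, then 48 h compound exposure, 37 °C; detection: Alamar Blue fluorescence; measure: percent inhibition of biofilm viability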
row,SMILES,inhibition
1,CC1Cc2ccccc2N1S(=O)(=O)c1ccc(Cl)nc1 (stereo unspecified),14.3% (inactive)
2,Cc1cc2nc(C(F)(F)F)cc(-c3cccs3)n2n1,8.23% (inactive)
3,COc1ccc(C(=O)C2CCCN(C(=O)c3cc4nc(C)cc(C)n4n3)C2)cc1F (stereo unspecified),16.6% (inactive)
4,CCOC(=O)C1(Cc2cccc(OC)c2)CCN(C(C)COC)CC1 (stereo unspecified),14.5% (inactive)
5,NCC(=O)c1cccc2ccc[n+]([O-])c12,12.9% (inactive)
6,N=c1c2c3c(sc2ncn1N)CCCC3,20.4% (inactive)
7,CCOC(=O)CN1CCC(c2ccccc2)CC1,13.7% (inactive)
8,Cc1cc(N)n(-c2ccc(S(=O)(=O)N3CCCC3)cc2[N+](=O)[O-])n1,11.7% (inactive)
9,CC(=O)c1cccc(-n2nnnc2SCC(=O)NNC(=O)C2CCCCC2)c1,5.73% (inactive)
10,C/C(=N/Nc1ccc(Cl)cc1)c1cnnc(-c2ccccc2)n1,7.24% (inactive)
11,COc1ccc(Cl)cc1N(CC(=O)N/N=C/c1ccc(OCC(N)=O)cc1)S(C)(=O)=O,20.2% (inactive)
12,S=C(NCCc1ccccc1)N1CCn2cccc2C1c1ccncc1 (stereo unspecified),11.1% (inactive)
13,COc1ccccc1C(c1nnnn1CC1CCCO1)N1CCN(c2ccccc2)CC1 (stereo unspecified),29.3% (inactive)
14,COc1ccc(NC(=O)CSc2nnc(-c3ccccc3F)n2C2CC2)cc1S(N)(=O)=O,7.66% (inactive)
15,O=C(Cn1c(N2CCN(C/C=C/c3ccccc3)CC2)nc2ccccc21)c1ccccc1,9.46% (inactive)
16,CCC(C)(C)NC(=O)CN(C(=O)CCC(=O)Nc1cc(C)ccn1)c1ccc2c(c1)OCCO2,1.7% (inactive)
17,Cc1ccc(OCC(=O)NC(C)c2ccccc2)c([N+](=O)[O-])n1 (stereo unspecified),8.35% (inactive)
18,CCc1cc2c(=O)c(-c3nc4ccccc4n3C)c(CCCC(=O)O)oc2cc1OC(=O)C(C)(C)C,14.2% (inactive)
19,COC(=O)Cc1ccc(NC(=S)NCc2ccco2)cc1,1.39% (inactive)
20,Cc1ccc(Cl)cc1NC(=O)C1CCN(S(C)(=O)=O)CC1,-19.3% (inactive)
21,CSc1nc(C)nc(C2CC2)c1C#N,26.1% (inactive)
22,CCc1nc2sc(C(=O)O)c(N)c2c2c1CCCC2,17.7% (inactive)
23,O=C1Nc2cc(Cl)c(Cl)cc2N(O)N1c1ccccc1Cl,16.7% (inactive)
24,CC1=CC=CC2=N/C(=N\S(=O)(=O)c3ccc(F)cc3F)c3ccccc3CN12,14.1% (inactive)

row,SMILES,inhibition
1,NNC(=O)c1cccc(COCC(F)(F)C(F)F)c1,11.2% (inactive)
2,CC(C)(C)n1nc2c(c1NC(=O)c1cc3ccccc3o1)CSC2,8.07% (inactive)
3,CC(=O)NC(=S)Nc1ccc(NC(=O)c2cccnc2)cc1,26.7% (inactive)
4,CN(c1ccccc1)S(=O)(=O)c1ccc(Cl)c(C(=O)OCC(N)=O)c1,9.93% (inactive)
5,COc1ccc2nc(Nc3nc(-c4ccncc4)cs3)sc2c1,12.3% (inactive)
6,COCCCNC(=O)Cn1c(=O)n(Cc2ccccc2Cl)c(=O)c2cc(OC)c(OC)cc21,5.13% (inactive)
7,COc1ccc(N=C(C)c2sc3ccccc3c2O)cc1,24.2% (inactive)
8,Cc1ccc(Cl)c(OCC(=O)NN2CCN(C)CC2)c1,16.5% (inactive)
9,CC1=C(C)CC(C(=O)NC(C)CCc2ccccc2)C(C(=O)O)C1 (stereo unspecified),-32% (inactive)
10,C/C(CCc1ccccc1)=N\NC(=O)c1ccc(CN2CCOCC2)cc1,20.4% (inactive)
11,COc1ccc(S(=O)(=O)N(C)CC(=O)N2CCCC2)cc1Cl,15.4% (inactive)
12,COc1ccc(/C=N/NC(=O)CNC(=O)c2ccc(S(=O)(=O)N3CCCC3)cc2)c(OC)c1,1.69% (inactive)
13,O=C(Cc1ccc(F)cc1)N/N=C/c1ccc2c(c1)OCO2,-22.6% (inactive)
14,Cc1nnc(Nc2ccccc2F)s1,16.6% (inactive)
15,CCC(=O)c1ccc(N2CCN(C(=O)c3cc([N+](=O)[O-])ccc3F)CC2)c(F)c1,-4.84% (inactive)
16,Cn1c(SCC(=O)NC2CCCCC2)nnc1-c1ccc(N)cc1,21.9% (inactive)
17,COc1ccc(C(=O)NCC(=O)N/N=C/c2ccc([N+](=O)[O-])s2)cc1OC,20.6% (inactive)
18,C/C(=N/OC(=O)c1c(-c2c(F)cccc2Cl)noc1C)c1cnccn1,10.3% (inactive)
19,CC(=O)N/C(=C\c1ccc(F)cc1)C(=O)NC(Cc1ccccc1)C(=O)O (stereo unspecified),14.6% (inactive)
20,N#Cc1c(NCCO)ccc([N+](=O)[O-])c1NCCO,15.9% (inactive)
21,Nn1c(SCc2ccccc2)nnc1C1CCCCC1,25.1% (inactive)
22,Cc1ccc(C(=O)O)cc1N1C(=O)CCCC1=O,29.3% (inactive)
23,O=C(O)CC/C(=N\NC(=O)c1ccc(F)cc1)c1ccc(Br)cc1,0.26% (inactive)
24,O=C1COc2ccc(C(=O)COC(=O)c3cccnc3Cl)cc2N1,3.67% (inactive)

row,SMILES,inhibition
1,Cn1c(=O)c2c(ncn2CC(=O)N/N=C/c2cn[nH]c2-c2ccc(F)cc2)n(C)c1=O,8.1% (inactive)
2,CCOC(=O)c1c(CN(C)C)n(-c2ccccc2)c2cc(Br)c(O)cc12,6.02% (inactive)
3,O=C(NCCN1CCOCC1)c1ccc2c(c1)N(Cc1ccc(Cl)cc1)CCS2,-21.2% (inactive)
4,Cc1cccc(NC(=S)NCCc2ccc(F)cc2)c1C,13.3% (inactive)
5,Cc1ccc(N2C(=O)SC(N(CC(=O)O)c3ccc(C)cc3)C2=O)cc1 (stereo unspecified),30.1% (inactive)
6,COc1cc(OC)c(C(=O)OCC(=O)N2CC(=O)Nc3ccccc32)cc1OC,16% (inactive)
7,Cc1nn(C)c(C)c1CN(C(=O)CCc1nnc(Cc2c[nH]c3ccccc23)o1)C(C)C,21.1% (inactive)
8,C/C(=N\NC(=O)c1cccnc1)c1ccc(-c2ccccc2)cc1,11.8% (inactive)
9,Cc1ccc(S(=O)(=O)N(CC(=O)NN=C2CCN(C)CC2)c2ccc(F)cc2)cc1,12.2% (inactive)
10,CC(CO)(CO)NC(=O)c1ccc(=O)[nH]n1,20.4% (inactive)
11,NNC(=O)C1CC(O)CN1S(=O)(=O)c1ccc(Cl)cc1 (stereo unspecified),-0.83% (inactive)
12,Cc1ccccc1NC(=O)NNC(=O)OC(C)(C)C,17.1% (inactive)
13,COc1ccc(C(=O)CSc2nnnn2C)c(OC)c1,0.17% (inactive)
14,CC(=O)Nc1ccc(S(=O)(=O)NC2(C(F)(F)F)C(=O)NC(C)=C2C#N)cc1 (stereo unspecified),25.1% (inactive)
15,O=C(Nc1nnc(C2CC2)s1)C1=NN(C2CCS(=O)(=O)C2)C(=O)CC1 (stereo unspecified),7.46% (inactive)
16,COc1cccc(/C=C/C(=O)Nc2ccc3c(c2)OCCO3)c1,21.2% (inactive)
17,O=C(CC1CCCCC1)NCc1ccc(F)cc1,14.7% (inactive)
18,Cc1ccc(CN2CCN(Cc3ccc(OCCO)cc3)CC2CCO)o1 (stereo unspecified),19.8% (inactive)
19,COC(=O)c1cc(C(=O)OCC(=O)Nc2cc(C)on2)cc([N+](=O)[O-])c1,19.1% (inactive)
20,Cc1nc(=O)c(-c2ccccc2)c(C)n1-c1ccc(Br)cc1,15.2% (inactive)
21,O=C(CCc1ccccc1)NCCc1cccs1,19.8% (inactive)
22,Cc1ccc(C(=O)NNc2ncnc3ccccc23)cc1,25.7% (inactive)
23,CCOC(=O)C1CCN(c2ncnc3c2c(-c2ccccc2)cn3-c2ccc(C)cc2)CC1,10.1% (inactive)
24,O=C1CC(Cc2ccc(Cl)cc2)C(=O)N1c1cc(Cl)ccn1 (stereo unspecified),15.9% (inactive)

row,SMILES,inhibition
1,CCc1ccccc1NC(=O)CSc1nnc(CCNC(=O)OC(C)(C)C)o1,24.5% (inactive)
2,O=C(O)c1cccc(NC(=O)c2cc(-c3cccc(Cl)c3)nc3ccccc23)c1,16.3% (inactive)
3,Cn1cnnc1SCC(=O)Nc1ccc(N2CCOCC2)cc1,1.33% (inactive)
4,COc1c(C)cc(C(=O)C2CCCN(S(=O)(=O)c3c(C)noc3C)C2)cc1C (stereo unspecified),2.3% (inactive)
5,COc1cc(N2C(=O)c3ccccc3C2=O)c(Cl)cc1C(=O)OCC(=O)N1CCOCC1,3.87% (inactive)
6,COc1ccc(CCNC(=O)C(=O)Nc2ccc3nc4n(c(=O)c3c2)CCCCC4)cc1OC,5.01% (inactive)
7,O=C(O)c1ccc(/C=N/NC(=S)NCc2ccccc2)cc1,10.6% (inactive)
8,COc1ccc(-c2[nH]ncc2CN(Cc2nccn2C)C(C)C)cc1F,6.59% (inactive)
9,Cc1ccc(NC(=O)c2ccccn2)cc1S(=O)(=O)N1CCOCC1,7.29% (inactive)
10,Cc1ccc(NC(=S)N(CCN(C)C)Cc2cccs2)cc1C,17.2% (inactive)
11,O=[N+]([O-])c1cccc2ncccc12,12.4% (inactive)
12,COc1cccc(N2C(=O)CC(N3CCc4ccccc4C3)C2=O)c1 (stereo unspecified),17.8% (inactive)
13,CCOc1cc(NC(=S)NCc2ccco2)c(OCC)cc1NC(=O)c1ccco1,2.67% (inactive)
14,N/C(=N\OC(=O)c1ccc2c(c1)OCO2)c1ccc(Br)cc1,8.49% (inactive)
15,CC(=O)Cn1ncc(N2CCOCC2)c(Br)c1=O,-3.05% (inactive)
16,Cn1nnnc1SCC(=O)NNC(=O)c1ccc(Br)cc1,11.2% (inactive)
17,CCCCN(C(=O)COc1ccc(NC(C)=O)cc1)C1CCS(=O)(=O)C1 (stereo unspecified),12.9% (inactive)
18,O=C(c1cn2ccccc2n1)N1CCc2c([nH]c3ccccc23)C1c1ccccn1 (stereo unspecified),0.31% (inactive)
19,O=c1[nH]c(N2CCN(Cc3ccc4c(c3)OCO4)CC2)nc2c1CCCC2,6.65% (inactive)
20,CCOC(=O)c1c(-c2cccc(N)c2)cn2ccccc12,6.08% (inactive)
21,O=C(Nc1ccc2c(c1)C(=O)OC2)Nc1cccc2ccccc12,-1.47% (inactive)
22,CC(Oc1ccc(Br)cc1Br)C(=O)NC1CCCC1 (stereo unspecified),19.2% (inactive)
23,COc1ccc(CC(=O)NCC(=O)N/N=C/c2cc(Br)ccc2OC)cc1,19.3% (inactive)
24,CCOC(=O)/C(C#N)=C/c1ccc(N2CCCCC2)cc1,16.2% (inactive)
